# Measurements reported in article PMC9284555 (Journal of Agricultural and Food Chemistry, 2022).
# pIC50: −log10 of the molar value.
# What was measured:
# [1] = assay type: in vivo, human; conditions: for relative intensity (EGCG = 1): LC-MS intensity in human plasma after ingestion of catechin-rich tea; for AUC0–6h / T1/2 / Tmax: human plasma, oral catechin-rich beverage (135 mg EGCG), mean ± SD, n = 10
# Outline: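 Ten healthy fasted men drank 350 mL of a beverage with 615 mg catechins (135 mg EGCG). Plasma was taken at 0.5–6 h, acid/ascorbate/EDTA-stabilised and stored at −80 °C. Samples went through solid-phase extraction with an ethyl gallate internal standard. Analytes were identified and quantified by Orbitrap LC–MS (calibration 1–500 ng/mL). Parameters came from noncompartmental analysis; mean ± SD.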
# SULT1A1 = conditions: inhibition of SULT1A1; cited from earlier work
# SULT1A3 = conditions: inhibition of SULT1A3; cited from earlier work
# COMT = conditions: inhibition of COMT; cited from earlier work
relative intensity (EGCG = 1) [1],AUC0–6h [1] [nmol·h·L^–1],T1/2 [1] [h],Tmax [1] [h],Compound,pIC50 (SULT1A1),pIC50 (SULT1A3),pIC50 (COMT)
0.39,198.9 ± 23.8,1.5 ± 0.64,1.3 ± 0.26,O=C(O[C@@H]1Cc2c(O)cc(O)cc2O[C@@H]1c1cc(O)c(O)c(O)c1)c1cc(O)c(O[C@@H]2O[C@H](C(=O)O)[C@@H](O)[C@H](O)[C@H]2O)c(O)c1 [EGCG-4″-glucuronide],,,
0.76,715.2 ± 127.1,3.9 ± 1.5,2.5 ± 0.60,O=C(O[C@@H]1Cc2c(O)cc(O)cc2O[C@@H]1c1cc(O)c(O)c(O)c1)c1cc(O)c(OS(=O)(=O)O)c(O)c1 [EGCG-4″-sulfate],,,
,,,,O=c1c(O)c(-c2ccc(O)c(O)c2)oc2cc(O)cc(O)c12 [quercetin],4.89 to 6.39,5.15,5.07 to 6.05

Compound,relative intensity (EGCG = 1) [1],AUC0–6h [1] [nmol·h·L^–1],T1/2 [1] [h],Tmax [1] [h],pIC50 (SULT1A1),pIC50 (SULT1A3),pIC50 (COMT)
(E)GCG-dimethyl-sulfate [(E)GCG-diMe-sulfate],0.54,,,,,,
